Two compounds from ChEMBL document CHEMBL1126267, “A novel synthesis and potent antiinflammatory activity of 4-hydroxy-2(1H)-oxo-1-phenyl-1,8-naphthyridine-3-carboxamides” (1992) can be followed below.

Usually inhibition in vivo stands for the drop in the measured response relative to a control, in per cent. Low readings indicate a response near the control, high ones a response far below the control.

What all share (assay type): functional
Details in all cases: route oral

Assay [1] concerns Rattus norvegicus. The assay can be described thus: Compound was tested for the inhibition of rat reversed passive Arthus pleurisy after peroral administration of 100 mg/kg dose at 3.44*10e6 no of cells with 7.4*10e6 cells of control. The gist of the method: (§1)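 Male Wistar rats (about 250 g) under ether received 0.2 mL rabbit anti-egg-albumin antiserum intrapleurally. Thirty min later they got 15 mg EA/100 g body weight in 0.1 mL saline iv. Compounds were given orally beforehand. Rats were killed 4.5 h after induction and the thoracic cavity rinsed with 5 mL saline. Exudate volume and infiltrated cell count were read as mean ± SE. % inhibition is versus control.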

The subject of assay [2] is Rattus norvegicus. Description: Compound was tested for the inhibition of rat reversed passive Arthus pleurisy after peroral administration of 100 mg/kg dose at 0.58 mL of exudate volume with 0.82 mL of control (injected intrapleurally). In a few lines: (§2)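 Male Wistar rats (about 250 g) were given compound orally before the antiserum. Under ether anesthesia, 0.2 mL rabbit anti-egg albumin antiserum was injected intrapleurally. After 30 min, egg albumin (15 mg/100 g body weight in 0.1 mL saline) was given iv. Rats were killed 4.5 h later and the thoracic cavity was rinsed with 5 mL saline. Exudate volume and infiltrated cell number were measured, with inhibition % versus controls as mean ± SEM.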

Assay [3] deals with Rattus norvegicus. The assay can be described thus: Inhibition of Zymosan-induced rat's paw edema(ZPE) after peroral administration of 100 mg/kg dose. In a few lines:
(§3)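 Male Wistar rats (about 150 g) were dosed orally with compound suspended in 5% arabic gum, 1 h before a subplantar hind-paw injection of 0.1 mL saline. The irritant was 1% zymosan for 33 or 1% λ-carrageenin for 34. Paw volume was measured by plethysmograph before dosing and at 4 h (zymosan) or 3 h (carrageenin). Swelling is relative to initial volume, as mean ± SEM. % inhibition is versus the control group's mean swelling.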

Assay [4] deals with Rattus norvegicus. Description: Antiinflammatory activity on Carrageenan rat's paw edema(CPE) after peroral administration of 100 mg/kg dose with control swelling of 73.7%. A general note: In the carrageenan paw model, swelling and tenderness develop within hours.
Assay [5] concerns Rattus norvegicus. The assay can be described thus: Antiinflammatory activity on Zymosan-induced rat's paw edema(ZPE) after peroral administration of 100 mg/kg dose with control swelling of 72.9%. In a few lines: (§4)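 Male Wistar rats weighing about 150 g were dosed orally with compound suspended in 5% arabic gum. 1 h later, 1% zymosan in 0.1 mL saline was injected subplantarly into the hind paw. Paw volume was measured by plethysmograph before dosing and 4 h after zymosan, with edema as the volume difference. Inhibition % was derived from mean swelling versus the control group.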

Assay [6] relates to Rattus norvegicus. Description: Inhibition of carrageenan-induced rat's paw edema (CPE) after peroral administration of 100 mg/kg dose. In a few lines:
as §3

Assay [7] relates to Rattus norvegicus. Description: Compound was tested for the inhibition of rat reversed passive Arthus pleurisy after peroral administration of 100 mg/kg dose at 1.52*10e6 no of cells with 3.24*10e6 cells of control. The gist of the method: as §2
The test system of assay [8] is Rattus norvegicus. The assay can be described thus: Compound was tested for the inhibition of arachidonic acid-induced rat's paw edema(APE) after peroral administration of 100 mg/kg dose. The gist of the method: (§5)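 Test: arachidonic acid paw edema in male Wistar rats of about 150 g. Oral dosing in 5% arabic gum came 1 h before subplantar injection of 1% arachidonic acid sodium salt in 0.1 mL saline into the hind paw. Plethysmograph paw volume was read before dosing and 1 h post-irritant, and edema = volume difference. % inhibition was taken from mean swelling against controls.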

Assay [9] deals with Rattus norvegicus. The assay can be described thus: Compound was tested for the inhibition of rat reversed passive Arthus pleurisy after peroral administration of 10 mg/kg dose at 0.44 mL of exudate volume with 0.68 mL of control (injected intrapleurally). In a few lines:
as §2

The subject of assay [10] is Rattus norvegicus. Description: Compound was tested for the inhibition of rat reversed passive Arthus pleurisy after peroral administration of 10 mg/kg dose at 3.18*10e6 no of cells with 3.24*10e6 cells of control. The gist of the method: as §2
The subject of assay [11] is Rattus norvegicus. The assay can be described thus: Compound was tested for the inhibition of Carrageenan rat's paw edema(CPE) after peroral administration of 30 mg/kg dose.
Assay [12] has as its system Rattus norvegicus. The assay can be described thus: Compound was tested for the inhibition of arachidonic acid-induced rat's paw edema(APE) after peroral administration of 30 mg/kg dose. The gist of the method:
as §5

In assay [13] the test system is Rattus norvegicus. Description: Compound was tested for the inhibition of rat reversed passive Arthus pleurisy after peroral administration of 100 mg/kg dose at 0.12 mL of exudate volume with 0.68 mL of control (injected intrapleurally). In a few lines:
as §2

Assay [14] relates to Rattus norvegicus. The assay can be described thus: Compound was tested for the inhibition of rat reversed passive Arthus pleurisy after peroral administration of 3 mg/kg dose at 0.6 mL of exudate volume with 0.68 mL of control (injected intrapleurally). The gist of the method:
as §1

Assay [15] deals with Rattus norvegicus. Description: Compound was tested for the inhibition of rat reversed passive Arthus pleurisy after peroral administration of 3 mg/kg dose at 3.17*10e6 no of cells with 3.24*10e6 cells of control. In a few lines:
as §1

In assay [16] the test system is Rattus norvegicus. The assay can be described thus: Compound was tested for the inhibition of rat reversed passive Arthus pleurisy after peroral administration of 30 mg/kg dose at 0.33 mL of exudate volume with 0.68 mL of control (injected intrapleurally). The gist of the method: as §1
For assay [17], the system named is Rattus norvegicus. Description: Compound was tested for the inhibition of rat reversed passive Arthus pleurisy after peroral administration of 30 mg/kg dose at 2.79*10e6 no of cells with 3.24*10e6 cells of control. In a few lines:
as §1

Assay [18] deals with Rattus norvegicus. Description: Antiinflammatory activity on Carrageenan rat's paw edema(CPE) after peroral administration of 100 mg/kg dose with control swelling of 69.9%.
Assay [19] relates to Rattus norvegicus. The assay can be described thus: Compound was tested for the inhibition of arachidonic acid-induced rat's paw edema(APE) after peroral administration of 100 mg/kg dose with control swelling of 51.6%. In a few lines:
as §5

In assay [20] the test system is Rattus norvegicus. Description: Compound was tested for the inhibition of arachidonic acid-induced rat's paw edema(APE) after peroral administration of 30 mg/kg dose with control swelling of 33.8%. In a few lines: as §5
The subject of assay [21] is Rattus norvegicus. The assay can be described thus: Antiinflammatory activity on Zymosan-induced rat's paw edema(ZPE) after peroral administration of 30 mg/kg dose with control swelling of 66.9%. In a few lines: as §4
The subject of assay [22] is Rattus norvegicus. The assay can be described thus: Antiinflammatory activity on Zymosan-induced rat's paw edema(ZPE) after peroral administration of 100 mg/kg dose with control swelling of 66.9%. In a few lines:
as §4

In assay [23] the test system is Rattus norvegicus. The assay can be described thus: Antiinflammatory activity on Carrageenan rat's paw edema(CPE) after peroral administration of 30 mg/kg dose.
The test system of assay [24] is Rattus norvegicus. The assay can be described thus: Compound was tested for the inhibition of Zymosan-induced rat's paw edema(ZPE) after peroral administration of 30 mg/kg dose. The gist of the method: as §4

As for `O=C(NCc1cccnc1)c1c(O)c2cccnc2n(-c2ccccc2)c1=O`, the inhibition in vivo at 100 mg/kg in [1] turned out to be 53.5%; in assay [2], 29.3%; in assay [3], 25.5%; in [6], 14.7%. Moreover, the figures for the Swelling in assay [4] and in assay [5] were 62.8% and 54.3%, respectively.

As to `O=C(Cn1c(=O)sc2ccc(Cl)cc21)N1CCN(CCO)CC1` [TIARAMIDE], the inhibition in vivo at 100 mg/kg in assay [7] was 67.2%; in assay [3], 23%; in [8] it was 48.3%; in assay [13], 94.9%; in assay [6], 13.3%. The inhibition in vivo at 10 mg/kg is 40.7% in assay [9] and 2.3% in assay [10]. For the same compound, the inhibition in vivo at 30 mg/kg in assay [11] worked out at 8.4%; in assay [12], 5%; in assay [16], 59.3%; in assay [17] it was 9.8%; in [24], 15.1%. Further, the inhibition in vivo at 3 mg/kg in assay [14] amounted to 13.6%; in assay [15] it was 2.7%. Also, the Swelling came out at 60.6% in assay [18]; 26.7% in [19]; 32.1% in assay [20]; 56.8% in assay [21]; 51.5% in assay [22]; 64% in assay [23].
